Reference: ChEMBL document CHEMBL3286180, “Efficacious inhaled PDE4 inhibitors with low emetic potential and long duration of action for the treatment of COPD” (J Med Chem, 2014)
Converted amounts (≈) assume the structure as drawn. The source made the active and inactive calls. The rule behind the calls is not given here.

Assays:
Blood [1] = test: tissue or blood; conditions: Rattus norvegicus, 20 h, read-out: pIC50 (converted)
[2] = Lipophilicity, log D of the compound; assay type: physicochemical; conditions: octanol/water
[3] = Volume of distribution at steady state in rat at 1 mg/kg, iv; assay type: ADME, organism-based; set-up: dose 1 mg/kg, route intravenous; conditions: in vivo, read-out: Vdss
[4] = Fraction unbound in rat plasma; assay type: ADME, cell-free
PBMC = test: Antiinflammatory activity in human PBMC assessed as inhibition of LPS-induced TNFalpha production after 20 hrs by fluorescence linked immunosorbant assay; assay type: functional, cell-based
[5] = Half life in rat at 1 mg/kg, iv; assay type: ADME, organism-based; set-up: dose 1 mg/kg, route intravenous; conditions: in vivo
Summary of the method: (§1)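 Rat pharmacokinetics were run at 1 mg/kg, given iv or by intratracheal instillation, with 2−3 animals per study.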

[6] = Clearance in rat at 1 mg/kg, iv; assay type: ADME, organism-based; set-up: dose 1 mg/kg, route intravenous; conditions: in vivo
Summary of the method: as §1

Rattus norvegicus [7] = test: Antiinflammatory activity in Sprague-Dawley rat assessed as inhibition of LPS-induced bronchoalveolar lavage neutrophils at 0.03 to 3 mg/ml, inhalation administered as nebulized suspension; assay type: functional, organism-based
Summary of the method: (§2)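 Rats were given the compound as an aqueous nebulized aerosol by nose-only inhalation 30 min before LPS challenge. Dose is expressed as mg/mL nebulizer concentration. Lung neutrophilia was the readout, and terminal lung concentration (nM) was measured. Groups held 8−10 animals per treatment.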

[8] = target: T1, 3',5'-cyclic-AMP phosphodiesterase 4B (Homo sapiens, UniProt Q07343); test: Inhibition of human recombinant PDE4B using [3H]cAMP by packard topcount scintillation counting analysis
[9] = Fraction unbound in human plasma; assay type: ADME, cell-free
[10] = Aqueous solubility of the compound at pH 7.4; assay type: physicochemical; conditions: aqueous medium
[11] = Intrinsic clearance in rat hepatocytes measured per 10^6 cells; assay type: ADME, cell-based, Hepatocyte; conditions: read-out: CLH
Rattus norvegicus [12] = test: Antiinflammatory activity in Sprague-Dawley rat assessed as inhibition of LPS-induced bronchoalveolar lavage neutrophils measured as LPS duration at 0.03 to 3 mg/ml, inhalation administered as nebulized suspension; assay type: functional, organism-based
Summary of the method: (§3)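 Duration protocol: rats received a nose-only inhalation of nebulized aqueous compound solution 12 h before LPS challenge. Dose is expressed as mg/mL nebulizer concentration. Readout was LPS-induced pulmonary neutrophilia, with terminal lung concentration (nM) measured. Groups held 8−10 animals per treatment.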

Rattus norvegicus [13] = test: Antiinflammatory activity in Sprague-Dawley rat assessed as inhibition of LPS-induced bronchoalveolar lavage neutrophils at 145 to 5238 particles/cm'3, inhalation administered as dry powder; assay type: functional, organism-based
Rattus norvegicus [14] = test: Antiinflammatory activity in Sprague-Dawley rat assessed as inhibition of LPS-induced bronchoalveolar lavage neutrophils at lung exposure 1000 to 6000 particles/cm'3, inhalation administered as dry powder; assay type: functional, organism-based
[15] = Intrinsic clearance in human liver microsomes; assay type: ADME; conditions: read-out: CLH
[16] = Clearance in dog; assay type: ADME, organism-based, Canis lupus familiaris; conditions: in vivo
Rattus norvegicus [17] = test: Antiinflammatory activity in Sprague-Dawley rat assessed as inhibition of LPS-induced bronchoalveolar lavage neutrophils measured as terminal lung concentration at 0.1 mg/ml, inhalation administered as […] treated 12 hrs before LPS; assay type: functional
Summary of the method: as §3

Rattus norvegicus [18] = test: Antiinflammatory activity in nasally dosed Sprague-Dawley rat assessed as inhibition of LPS-induced bronchoalveolar lavage neutrophils measured as nebulizer concentration administered as […]; assay type: functional
Summary of the method: (§4)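 ED80 was derived from the nose-only nebulized-solution dose response in rats dosed 30 min before LPS challenge, with neutrophilia as the readout. ED80 is given as nebulizer concentration, as the matching terminal total lung concentration, and as lung deposited dose estimated from measured filter sample and terminal lung levels.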

Rattus norvegicus [19] = test: Antiinflammatory activity in Sprague-Dawley rat assessed as inhibition of LPS-induced bronchoalveolar lavage neutrophils measured as terminal lung concentration at 0.01 mg/ml, inhalation administered as nebulized suspension; assay type: functional
Summary of the method: as §2

[20] = target: T2, 3',5'-cyclic-AMP phosphodiesterase 4B (Rattus norvegicus, UniProt P14646)
T2 sequence (P14646 whole entry): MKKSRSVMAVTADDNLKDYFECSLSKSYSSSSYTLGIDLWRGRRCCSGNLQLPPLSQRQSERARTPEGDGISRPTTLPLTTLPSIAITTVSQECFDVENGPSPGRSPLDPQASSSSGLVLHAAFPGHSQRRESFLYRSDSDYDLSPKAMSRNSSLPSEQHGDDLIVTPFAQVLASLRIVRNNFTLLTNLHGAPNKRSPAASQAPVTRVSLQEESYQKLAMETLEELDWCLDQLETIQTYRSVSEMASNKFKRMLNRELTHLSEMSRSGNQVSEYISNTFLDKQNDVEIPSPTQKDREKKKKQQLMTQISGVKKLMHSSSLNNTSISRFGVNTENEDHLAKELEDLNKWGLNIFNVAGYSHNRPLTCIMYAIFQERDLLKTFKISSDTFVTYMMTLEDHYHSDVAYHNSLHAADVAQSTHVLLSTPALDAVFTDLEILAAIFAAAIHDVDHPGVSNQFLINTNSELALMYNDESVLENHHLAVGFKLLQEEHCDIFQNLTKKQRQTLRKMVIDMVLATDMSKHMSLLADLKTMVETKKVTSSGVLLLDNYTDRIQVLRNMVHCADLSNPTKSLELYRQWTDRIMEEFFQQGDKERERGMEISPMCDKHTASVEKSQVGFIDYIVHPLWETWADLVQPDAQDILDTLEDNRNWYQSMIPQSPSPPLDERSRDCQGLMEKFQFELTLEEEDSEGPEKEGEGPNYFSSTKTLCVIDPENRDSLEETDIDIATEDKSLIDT

Rattus norvegicus [21] = test: Antiinflammatory activity in Sprague-Dawley rat assessed as inhibition of LPS-induced bronchoalveolar lavage neutrophils measured as terminal lung concentration at 0.003 mg/ml, inhalation administered as nebulized suspension; assay type: functional
Summary of the method: as §2

[22] = Oral bioavailability in dog; assay type: ADME, organism-based, Canis lupus familiaris; conditions: in vivo
Blood [23] = test: Antiinflammatory activity in human whole blood assessed as inhibition of LPS-induced TNFalpha production after 20 hrs by ELISA; assay type: functional, tissue-based
Rattus norvegicus [24] = test: Antiinflammatory activity in Sprague-Dawley rat assessed as inhibition of LPS-induced bronchoalveolar lavage neutrophils measured as terminal lung concentration at 0.3 mg/ml, inhalation administered as nebulized suspension treated 12 hrs before LPS; assay type: functional; conditions: in the assay text read “nebulized solution” for “nebulized suspension”
Summary of the method: as §3

[25] = Apparent volume of distribution in dog; assay type: ADME, organism-based, Canis lupus familiaris; conditions: in vivo, read-out: Vz/F
Rattus norvegicus [26] = test: Apparent volume of distribution in rat at 1 mg/kg, iv; assay type: ADME, organism-based; set-up: dose 1 mg/kg, route intravenous; conditions: in vivo
Summary of the method: as §1

Rattus norvegicus [27] = test: Antiinflammatory activity in Sprague-Dawley rat assessed as inhibition of LPS-induced bronchoalveolar lavage neutrophils measured as terminal lung concentration at 0.03 mg/ml, inhalation administered as […] treated 12 hrs before LPS; assay type: functional
Summary of the method: as §3

[28] = target: 3',5'-cyclic-AMP phosphodiesterase 4A (Homo sapiens, UniProt P27815); test: Inhibition of human PDE4A1A using [3H]cAMP by packard topcount scintillation counting analysis
[29] = target: T1, 3',5'-cyclic-AMP phosphodiesterase 4B; test: Inhibition of human recombinant PDE4B at high-affinity rolipram binding site
Rattus norvegicus [30] = test: Antiinflammatory activity in Sprague-Dawley rat assessed as inhibition of LPS-induced bronchoalveolar lavage neutrophils measured as terminal lung concentration at 0.1 mg/ml, inhalation administered as nebulized suspension; assay type: functional
Summary of the method: as §2

[31] = Lipophilicity, log K of the compound; assay type: physicochemical; conditions: octanol/water
Rattus norvegicus [32] = test: Antiinflammatory activity in nasally dosed Sprague-Dawley rat assessed as inhibition of LPS-induced bronchoalveolar lavage neutrophils measured as lung deposited dose administered as […]; assay type: functional
Summary of the method: as §4

[33] = Volume of distribution at steady state in dog; assay type: ADME, organism-based, Canis lupus familiaris; conditions: in vivo, read-out: Vdss
Rattus norvegicus [34] = test: Antiinflammatory activity in nasally dosed Sprague-Dawley rat assessed as inhibition of LPS-induced bronchoalveolar lavage neutrophils measured as lung concentration administered as […]; assay type: functional
Summary of the method: as §4

[35] = Half life in rat at 1 mg/kg, it; assay type: ADME, organism-based; set-up: dose 1 mg/kg, route endotracheal; conditions: in vivo, inhaled or intranasal
Summary of the method: as §1

[36] = target: Voltage-gated inwardly rectifying potassium channel KCNH2 (Homo sapiens, UniProt Q12809); test: Inhibition of human ERG
[37] = target: 3',5'-cyclic-AMP phosphodiesterase 4D (Homo sapiens, UniProt Q08499); test: Inhibition of human PDE4D using [3H]cAMP by packard topcount scintillation counting analysis
Rattus norvegicus [38] = test: Antiinflammatory activity in Sprague-Dawley rat assessed as inhibition of LPS-induced bronchoalveolar lavage neutrophils measured as terminal lung concentration at 0.03 mg/ml, inhalation administered as nebulized suspension; assay type: functional
Summary of the method: as §2

[39] = Half life in dog; assay type: ADME, organism-based, Canis lupus familiaris; conditions: in vivo

T1 sequence (Q07343 whole entry): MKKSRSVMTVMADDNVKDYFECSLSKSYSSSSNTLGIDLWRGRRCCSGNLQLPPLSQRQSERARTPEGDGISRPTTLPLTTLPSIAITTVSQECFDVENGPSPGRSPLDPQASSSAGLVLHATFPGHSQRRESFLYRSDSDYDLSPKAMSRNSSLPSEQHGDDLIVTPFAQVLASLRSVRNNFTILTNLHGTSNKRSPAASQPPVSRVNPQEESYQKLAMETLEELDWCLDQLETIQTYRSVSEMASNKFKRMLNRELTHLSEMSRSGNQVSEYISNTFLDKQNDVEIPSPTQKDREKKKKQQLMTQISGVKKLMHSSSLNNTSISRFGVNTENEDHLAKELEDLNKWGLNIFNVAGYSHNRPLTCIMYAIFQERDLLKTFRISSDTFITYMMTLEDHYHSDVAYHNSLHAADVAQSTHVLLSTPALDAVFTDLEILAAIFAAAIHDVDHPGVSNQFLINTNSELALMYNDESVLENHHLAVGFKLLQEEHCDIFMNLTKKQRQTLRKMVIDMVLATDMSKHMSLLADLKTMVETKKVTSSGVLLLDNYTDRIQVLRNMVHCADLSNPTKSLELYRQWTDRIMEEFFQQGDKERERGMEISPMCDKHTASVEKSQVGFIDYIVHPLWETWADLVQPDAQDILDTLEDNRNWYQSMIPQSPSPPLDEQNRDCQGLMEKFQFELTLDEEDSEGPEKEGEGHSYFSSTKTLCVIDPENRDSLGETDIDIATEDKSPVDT
Sequence of Voltage-gated inwardly rectifying potassium channel KCNH2 (Q12809 whole entry): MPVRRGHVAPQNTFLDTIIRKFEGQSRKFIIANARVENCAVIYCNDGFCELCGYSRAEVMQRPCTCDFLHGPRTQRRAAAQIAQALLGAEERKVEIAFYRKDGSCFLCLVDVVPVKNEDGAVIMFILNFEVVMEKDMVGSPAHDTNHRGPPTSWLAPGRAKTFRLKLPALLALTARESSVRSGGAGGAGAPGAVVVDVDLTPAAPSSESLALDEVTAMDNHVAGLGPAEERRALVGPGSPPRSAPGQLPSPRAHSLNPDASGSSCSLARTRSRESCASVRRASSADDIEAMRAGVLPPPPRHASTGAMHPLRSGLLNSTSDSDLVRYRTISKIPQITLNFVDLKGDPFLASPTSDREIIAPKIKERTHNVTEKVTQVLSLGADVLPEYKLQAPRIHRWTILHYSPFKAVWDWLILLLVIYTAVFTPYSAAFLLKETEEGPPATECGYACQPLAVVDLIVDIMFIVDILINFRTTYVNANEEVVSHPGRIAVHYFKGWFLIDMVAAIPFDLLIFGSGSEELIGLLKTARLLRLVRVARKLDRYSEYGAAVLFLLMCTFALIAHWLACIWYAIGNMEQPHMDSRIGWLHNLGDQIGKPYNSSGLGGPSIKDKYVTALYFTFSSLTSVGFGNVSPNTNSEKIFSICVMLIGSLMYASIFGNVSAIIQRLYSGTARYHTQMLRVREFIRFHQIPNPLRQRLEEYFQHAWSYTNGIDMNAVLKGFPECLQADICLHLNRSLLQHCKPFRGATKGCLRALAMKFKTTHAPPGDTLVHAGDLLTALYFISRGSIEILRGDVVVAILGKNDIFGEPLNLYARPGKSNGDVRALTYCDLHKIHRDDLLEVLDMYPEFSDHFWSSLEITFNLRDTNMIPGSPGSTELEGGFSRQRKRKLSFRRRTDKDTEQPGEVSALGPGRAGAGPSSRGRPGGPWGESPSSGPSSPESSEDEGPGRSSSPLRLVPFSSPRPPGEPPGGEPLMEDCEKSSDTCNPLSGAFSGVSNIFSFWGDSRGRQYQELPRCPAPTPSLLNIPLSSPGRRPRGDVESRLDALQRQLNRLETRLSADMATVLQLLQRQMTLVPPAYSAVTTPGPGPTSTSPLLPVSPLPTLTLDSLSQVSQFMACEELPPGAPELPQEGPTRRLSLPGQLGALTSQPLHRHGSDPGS
Sequence of 3',5'-cyclic-AMP phosphodiesterase 4A (P27815 whole entry): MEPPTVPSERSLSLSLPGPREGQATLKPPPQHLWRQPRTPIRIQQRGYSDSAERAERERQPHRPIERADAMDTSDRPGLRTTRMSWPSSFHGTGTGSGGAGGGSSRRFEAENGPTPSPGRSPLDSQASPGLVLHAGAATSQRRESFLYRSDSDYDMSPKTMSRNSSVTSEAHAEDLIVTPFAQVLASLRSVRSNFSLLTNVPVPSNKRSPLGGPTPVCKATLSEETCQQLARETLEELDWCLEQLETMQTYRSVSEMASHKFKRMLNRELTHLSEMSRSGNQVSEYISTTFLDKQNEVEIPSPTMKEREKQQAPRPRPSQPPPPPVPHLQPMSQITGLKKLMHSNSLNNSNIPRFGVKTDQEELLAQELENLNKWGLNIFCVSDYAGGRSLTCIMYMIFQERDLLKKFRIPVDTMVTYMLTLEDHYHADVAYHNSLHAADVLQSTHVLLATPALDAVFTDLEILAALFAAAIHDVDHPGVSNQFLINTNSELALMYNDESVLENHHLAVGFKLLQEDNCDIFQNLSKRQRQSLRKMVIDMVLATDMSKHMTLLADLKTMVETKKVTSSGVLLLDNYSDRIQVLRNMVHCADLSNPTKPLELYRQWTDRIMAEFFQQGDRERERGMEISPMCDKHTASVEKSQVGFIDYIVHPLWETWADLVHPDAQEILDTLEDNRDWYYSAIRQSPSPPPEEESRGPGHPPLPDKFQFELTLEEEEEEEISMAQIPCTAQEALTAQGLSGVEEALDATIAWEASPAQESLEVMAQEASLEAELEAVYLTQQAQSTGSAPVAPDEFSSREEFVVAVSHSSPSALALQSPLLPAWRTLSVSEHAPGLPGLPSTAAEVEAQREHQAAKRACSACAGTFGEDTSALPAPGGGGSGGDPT
Sequence of 3',5'-cyclic-AMP phosphodiesterase 4D (Q08499 whole entry): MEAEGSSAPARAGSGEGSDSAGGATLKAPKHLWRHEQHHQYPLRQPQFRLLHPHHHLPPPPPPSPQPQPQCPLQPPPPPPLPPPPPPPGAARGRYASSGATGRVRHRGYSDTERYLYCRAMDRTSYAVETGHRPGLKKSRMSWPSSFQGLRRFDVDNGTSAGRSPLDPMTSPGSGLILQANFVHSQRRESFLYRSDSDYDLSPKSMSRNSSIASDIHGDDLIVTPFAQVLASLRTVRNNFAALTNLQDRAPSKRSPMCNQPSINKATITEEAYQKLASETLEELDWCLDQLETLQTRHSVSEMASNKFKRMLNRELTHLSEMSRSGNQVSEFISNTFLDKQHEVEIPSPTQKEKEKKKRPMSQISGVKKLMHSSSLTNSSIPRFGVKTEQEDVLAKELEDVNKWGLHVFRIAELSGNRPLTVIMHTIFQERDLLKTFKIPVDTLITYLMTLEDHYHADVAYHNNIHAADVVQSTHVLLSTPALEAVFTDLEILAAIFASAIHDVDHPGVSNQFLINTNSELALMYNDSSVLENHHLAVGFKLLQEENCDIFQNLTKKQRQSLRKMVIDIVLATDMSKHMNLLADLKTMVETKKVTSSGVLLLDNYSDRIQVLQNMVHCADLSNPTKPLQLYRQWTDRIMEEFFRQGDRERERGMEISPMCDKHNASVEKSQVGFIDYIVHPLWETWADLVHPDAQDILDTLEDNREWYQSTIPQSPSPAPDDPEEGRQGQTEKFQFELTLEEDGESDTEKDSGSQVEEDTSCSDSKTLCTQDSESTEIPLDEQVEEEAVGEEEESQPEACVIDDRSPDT

Cc1ccc(O)c(C(=O)N[C@H]2CC[C@@H](NC(=O)c3cc(F)cnc3Oc3ccc(F)c(F)c3)CC2)c1 [UK-500001]
IC50 (Blood [1]): 39.8 nM
logD [2]: 4.4
Vd [3]: 22 L/kg
fraction unbound [4]: 0.017
IC50 (PBMC): 3.98 nM
half-life [5]: 7.6 h
clearance [6]: 97 mL/min/kg
inhibition (Rattus norvegicus [7]): inactive
IC50 [8]: 0.631 nM
fraction unbound [9]: 0.0017
solubility [10]: < 1 µM
hepatocyte CLint [11]: 76 µL/min/1e6 cells
inhibition (Rattus norvegicus [12]): inactive
inhibition (Rattus norvegicus [13]): Active
inhibition (Rattus norvegicus [14]): Active
microsomal CLint [15]: 116 µL/min/mg

Cc1csc(C(=O)N[C@H]2CC[C@@H](NC(=O)c3cc(F)cnc3Oc3cccc(-c4ccc(CN5C[C@@H](C)N[C@@H](C)C5)cc4CN4CCOCC4)c3)CC2)n1
clearance [16]: 34 mL/min/kg
Activity (Rattus norvegicus [17]): 22 nM
ED80 (Rattus norvegicus [18]): 20 µg/mL (≈ 26.5 µM)
Activity (Rattus norvegicus [19]): 12 nM
logD [2]: 1.9
Vd [3]: 18 L/kg
IC50 [20]: 0.02 nM
fraction unbound [4]: 0.23
Activity (Rattus norvegicus [21]): 2 nM
bioavailability [22]: 16%
IC50 (PBMC): 0.02 nM
IC50 (Blood [23]): 0.316 nM
Activity (Rattus norvegicus [24]): 57 nM
Vd/F [25]: 44 L/kg
half-life [5]: 7 h
clearance [6]: 44 mL/min/kg
IC50 [8]: 0.0251 nM
Vz/F (Rattus norvegicus [26]): 27 L/kg
Activity (Rattus norvegicus [27]): 7 nM
IC50 [28]: < 10 nM
fraction unbound [9]: 0.045
IC50 [29]: < 10 nM
Activity (Rattus norvegicus [30]): 90 nM
hepatocyte CLint [11]: 10 µL/min/1e6 cells
log K [31]: 1.32
ED80 (Rattus norvegicus [32]): 0.2 µg/kg
Vd [33]: 26 L/kg
ED80 (Rattus norvegicus [34]): 23 nM
half-life [35]: 8 h
microsomal CLint [15]: > 150 µL/min/mg
IC50 [36]: 20000 nM
IC50 [37]: 0.02 nM
Activity (Rattus norvegicus [38]): 30 nM
half-life [39]: 15 h
